In publication PMC5814546 (Clinical Pharmacokinetics, 2017):

Key:
[1] = Safety and tolerability, tablet single ascending dose study; type: in vivo, human
[2] = Safety and tolerability, capsule and tablet multiple ascending dose study; type: in vivo, human
Outline: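 Double-blind study; 12 per cohort randomized 3:1 to ALZ-801 or placebo. Cohort A fasted capsule: 171 mg once on day 1, twice daily days 2–7, then 256.5 mg days 8–14. Cohort D tablet 265 mg, ages 60–75, fed 30 min pre-dose: once day 1, twice daily days 2–6, once day 7. AEs recorded until follow-up call and coded by MedDRA v18.1.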

[3] = Regimen A: 171 mg tablet, fasted, n = 10
[4] = Regimen B: 205 mg tablet, fasted, n = 11
[5] = Regimen C: 205 mg tablet, fed, n = 12
[6] = Part 1: Cohort A, 171 and 256.5 mg capsule, fasted
[7] = Part 1: Cohort B, 256.5 and 340 mg capsule, fasted
[8] = Part 1: Cohort C, 256.5 and 340 mg capsule, fed
[9] = Part 2: Cohort D, 265 mg tablet, fed
[10] = Week 1, Cohort A 171 mg bid, capsule, fasted
[11] = Week 1, Cohort B 256.5 mg bid, capsule, fasted
[12] = Week 1, Cohort C 256.5 mg bid, capsule, fed
[13] = Week 1, Cohort D 265 mg bid, tablet, fed
[14] = Week 2, Cohort A 256.5 mg qd, capsule, fasted
[15] = Week 2, Cohort B 340 mg qd, capsule, fasted
[16] = Week 2, Cohort C 340 mg bid, capsule, fed

CC(C)[C@H](N)C(=O)NCCCS(=O)(=O)O [ALZ-801, 3-(L-valyl) amino-1-propanesulfonic acid]
Chills [1, 3]: 0
Flatulence [1, 3]: 0
Flushing [1, 3]: 0
Gastrointestinal disorders [1, 3]: 4
General disorders and administration site conditions [1, 3]: 0
Headache [1, 3]: 0
Nausea [1, 3]: 4
Nervous system disorders [1, 3]: 0
Somnolence [1, 3]: 0
Subjects reporting AEs [1, 3]: 4
Vascular disorders [1, 3]: 0
Vomiting [1, 3]: 1
Chills [1, 4]: 0
Flatulence [1, 4]: 0
Flushing [1, 4]: 0
Gastrointestinal disorders [1, 4]: 4
General disorders and administration site conditions [1, 4]: 0
Headache [1, 4]: 0
Nausea [1, 4]: 4
Nervous system disorders [1, 4]: 0
Somnolence [1, 4]: 0
Subjects reporting AEs [1, 4]: 4
Vascular disorders [1, 4]: 0
Vomiting [1, 4]: 1
Chills [1, 5]: 0
Flatulence [1, 5]: 0
Flushing [1, 5]: 0
Gastrointestinal disorders [1, 5]: 0
General disorders and administration site conditions [1, 5]: 0
Headache [1, 5]: 0
Nausea [1, 5]: 0
Nervous system disorders [1, 5]: 0
Somnolence [1, 5]: 0
Subjects reporting AEs [1, 5]: 0
Vascular disorders [1, 5]: 0
Vomiting [1, 5]: 0
Subjects reporting AEs ([1]; Regimen D: 342 mg (2 × 171 mg tablets), fed, n = 12): 3
Chills ([1]; Regimen D: 342 mg, fed, n = 12): 0
Flatulence ([1]; Regimen D: 342 mg, fed, n = 12): 0
Flushing ([1]; Regimen D: 342 mg, fed, n = 12): 0
Gastrointestinal disorders ([1]; Regimen D: 342 mg, fed, n = 12): 3
General disorders and administration site conditions ([1]; Regimen D: 342 mg, fed, n = 12): 0
Headache ([1]; Regimen D: 342 mg, fed, n = 12): 0
Nausea ([1]; Regimen D: 342 mg, fed, n = 12): 3
Nervous system disorders ([1]; Regimen D: 342 mg, fed, n = 12): 0
Somnolence ([1]; Regimen D: 342 mg, fed, n = 12): 0
Vascular disorders ([1]; Regimen D: 342 mg, fed, n = 12): 0
Vomiting ([1]; Regimen D: 342 mg, fed, n = 12): 0
onset of nausea ([1]; following fasted dosing): 0.5 to 1 h
onset of nausea ([1]; following fed dosing): 1.5 to 2.5 h
tolerability ([1]; tablet SAD study (Study 3)): well tolerated
incidence of TEAEs ([2]; 265 mg twice daily, fed state): equivalent to placebo
total number of TEAEs ([2]; ALZ-801 dosing in the fasting state): 65
No. of deaths (all causes) [2, 6]: 0
No. of deaths resulting from AEs [2, 6]: 0
Subjects affected by SAE/exposed [2, 6]: 0/9
No. of deaths (all causes) [2, 7]: 0
No. of deaths resulting from AEs [2, 7]: 0
Subjects affected by SAE/exposed [2, 7]: 0/9
No. of deaths (all causes) [2, 8]: 0
No. of deaths resulting from AEs [2, 8]: 0
Subjects affected by SAE/exposed [2, 8]: 0/9
No. of deaths (all causes) [2, 9]: 0
No. of deaths resulting from AEs [2, 9]: 0
Subjects affected by SAE/exposed [2, 9]: 0/9
TEAEs: Nausea [2, 10]: 3 (33.3) cases (%)
TEAEs: Vomiting [2, 10]: 0 cases (%)
TEAEs: Nausea [2, 11]: 4 (44.4) cases (%)
TEAEs: Vomiting [2, 11]: 2 (22.2) cases (%)
TEAEs: Nausea [2, 12]: 5 (55.6) cases (%)
TEAEs: Vomiting [2, 12]: 2 (22.2) cases (%)
TEAEs: Nausea [2, 13]: 3 (33.3) cases (%)
TEAEs: Vomiting [2, 13]: 1 (11.1) cases (%)
TEAEs: Nausea [2, 14]: 3 (33.3) cases (%)
TEAEs: Vomiting [2, 14]: 0 cases (%)
TEAEs: Nausea [2, 15]: 0 cases (%)
TEAEs: Vomiting [2, 15]: 2 (22.2) cases (%)
TEAEs: Nausea [2, 16]: 0 cases (%)
TEAEs: Vomiting [2, 16]: 0 cases (%)
tolerability ([2]; doses of up to 340 mg twice daily): well tolerated
